In ChEMBL document CHEMBL4823248, “Pyrazole Agonist of the Apelin Receptor Improves Symptoms of Metabolic Syndrome in Mice” (J Med Chem, 2021):

Legend:
[1] = target: T1, Apelin receptor (Homo sapiens, UniProt P35414); assay: Agonist activity at human APJ receptor expressed in CHO cells assessed as inhibition of forskolin-induced cAMP accumulation measured after 30 mins by TR-FRET assay
T1 sequence (P35414 whole entry): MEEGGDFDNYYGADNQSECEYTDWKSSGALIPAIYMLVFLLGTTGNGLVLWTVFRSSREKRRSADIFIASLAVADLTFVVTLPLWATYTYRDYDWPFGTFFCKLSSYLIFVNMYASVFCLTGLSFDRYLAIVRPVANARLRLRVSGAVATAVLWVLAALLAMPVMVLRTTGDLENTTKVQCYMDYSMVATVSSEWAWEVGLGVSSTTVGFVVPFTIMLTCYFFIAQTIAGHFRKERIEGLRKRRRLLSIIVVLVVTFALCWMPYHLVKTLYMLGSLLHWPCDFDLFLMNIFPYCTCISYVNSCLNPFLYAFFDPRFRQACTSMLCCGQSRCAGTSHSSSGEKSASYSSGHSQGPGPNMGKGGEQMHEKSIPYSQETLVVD

[2] = Half life in human pooled liver microsomes at 1 uM incubated up to 120 mins in presence of NADPH by LC-MS analysis; type: ADME, Microsome
[3] = Intrinsic clearance in human pooled liver microsomes at 1 uM incubated up to 120 mins in presence of NADPH by LC-MS analysis; type: ADME, Microsome; conditions: read-out: CLH
[4] = target: T1, Apelin receptor; assay: Agonist activity at human AGTRL1 expressed in CHO-K1 cells assessed as induction of beta-arrestin 2 recruitment incubated for 90 mins by PathHunter assay; type: functional, cell-based
[5] = target: Voltage-gated inwardly rectifying potassium channel KCNH2 (Homo sapiens, UniProt Q12809); assay: Displacement of [3H]astemizole from human ERG at 10 uM measured after 60 mins by scintillation counter method; conditions: 1 h
Sequence of Voltage-gated inwardly rectifying potassium channel KCNH2 (Q12809 whole entry): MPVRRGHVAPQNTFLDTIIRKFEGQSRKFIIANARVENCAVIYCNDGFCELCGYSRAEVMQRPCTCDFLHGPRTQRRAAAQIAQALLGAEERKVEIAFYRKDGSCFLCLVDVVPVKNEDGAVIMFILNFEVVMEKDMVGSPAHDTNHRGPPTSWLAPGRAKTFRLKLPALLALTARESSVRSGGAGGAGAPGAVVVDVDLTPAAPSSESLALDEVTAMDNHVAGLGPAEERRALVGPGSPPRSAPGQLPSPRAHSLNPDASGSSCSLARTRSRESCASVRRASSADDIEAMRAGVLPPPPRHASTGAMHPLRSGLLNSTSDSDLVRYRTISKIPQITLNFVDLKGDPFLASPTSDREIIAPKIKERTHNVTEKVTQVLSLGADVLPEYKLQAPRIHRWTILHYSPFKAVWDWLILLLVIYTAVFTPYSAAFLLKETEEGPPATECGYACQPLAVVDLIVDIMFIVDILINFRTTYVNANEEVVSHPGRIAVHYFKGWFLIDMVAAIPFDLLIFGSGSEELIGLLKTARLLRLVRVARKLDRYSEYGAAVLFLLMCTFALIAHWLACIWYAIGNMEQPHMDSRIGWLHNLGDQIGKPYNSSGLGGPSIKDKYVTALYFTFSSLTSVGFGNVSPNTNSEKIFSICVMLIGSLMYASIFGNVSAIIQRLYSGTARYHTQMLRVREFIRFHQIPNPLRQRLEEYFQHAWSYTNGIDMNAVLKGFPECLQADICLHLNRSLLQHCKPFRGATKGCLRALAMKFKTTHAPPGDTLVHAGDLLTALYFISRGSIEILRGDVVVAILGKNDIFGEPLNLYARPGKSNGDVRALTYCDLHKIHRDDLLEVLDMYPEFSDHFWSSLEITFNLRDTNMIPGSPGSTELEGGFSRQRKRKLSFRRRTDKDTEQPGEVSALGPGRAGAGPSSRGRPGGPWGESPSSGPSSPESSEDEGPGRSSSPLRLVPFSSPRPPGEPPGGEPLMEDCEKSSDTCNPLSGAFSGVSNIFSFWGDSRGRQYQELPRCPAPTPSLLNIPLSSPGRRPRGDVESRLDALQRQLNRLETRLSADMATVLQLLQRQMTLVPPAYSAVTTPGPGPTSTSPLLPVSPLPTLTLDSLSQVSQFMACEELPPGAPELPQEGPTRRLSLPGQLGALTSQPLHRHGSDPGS
Method in brief: (§1)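 Competition binding using 4 μg hERG-expressing membranes with ~3 nM [3H]astemizole for 60 min in pH 7.4 HEPES buffer with 0.1% BSA. Terminated by filtration onto polyethyleneimine-soaked GF/B filters, washed with ice-cold buffer, and counted with scintillant. At least two runs in duplicate.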

[6] = Cmax in CD-1 mouse plasma at 15 mg/kg, ip measured up to 24 hrs by LC-MS/MS analysis; type: ADME, organism-based; set-up: route intraperitoneal, dose 15 mg/kg, time <=24
Method in brief: (§2)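 Male CD-1 mice, about 10 weeks old, acclimated 72 h. Single 15 mg/kg IP dose formulated in modified citrate buffer (pH 6). Animals sacrificed at 0.5, 1, 2, 4, 8 and 24 h to collect plasma and brain samples. Cmax, AUC_all, CL and T1/2 determined.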

[7] = target: hERG (KCNH2) (Homo sapiens, UniProt Q12809); assay: Displacement of [3H]astemizole from human ERG at 10 uM measured after 60 mins by scintillation counter method relative to control; conditions: probe [3H]astemizole
Sequence of hERG (KCNH2) (Q12809 whole entry): as above
Method in brief: as §1

[8] = Kinetic solubility of the compound in pH 7.4 PBS buffer measured after 2 hrs by LC-MS/MS analysis; type: physicochemical; conditions: read-out: Kinetic_solubility
Method in brief: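 20 mM DMSO stock diluted into PBS pH 7.4 to a targeted 400 μM. Agitated 2 h at room temperature, filtered through 1 μm glass fiber, and eluate diluted 400-fold in acetonitrile/water (1:1) for analysis.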

[9] = target: T2, Type-1 angiotensin II receptor (Homo sapiens, UniProt P30556); assay: Agonist activity at Galphaq16-fused human AGTR1 expressed in CHO cells assessed as stimulation of Ca2+ mobilization incubated for 1 hr by Calcium 5-dye based fluorescence based assay; type: functional, cell-based
T2 sequence (P30556 whole entry): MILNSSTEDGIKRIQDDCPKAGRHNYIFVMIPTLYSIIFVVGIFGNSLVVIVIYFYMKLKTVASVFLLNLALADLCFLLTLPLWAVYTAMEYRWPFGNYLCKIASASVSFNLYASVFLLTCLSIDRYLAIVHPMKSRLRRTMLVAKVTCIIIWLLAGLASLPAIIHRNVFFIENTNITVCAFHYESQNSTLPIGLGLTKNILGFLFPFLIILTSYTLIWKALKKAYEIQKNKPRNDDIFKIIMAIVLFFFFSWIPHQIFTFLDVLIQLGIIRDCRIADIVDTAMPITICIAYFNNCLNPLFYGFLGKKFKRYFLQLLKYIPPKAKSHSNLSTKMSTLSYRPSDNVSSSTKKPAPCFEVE
Method in brief: (§3)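 CHO cells stably co-expressing Gαq16 with mouse APJ or human AGTR1; 20,000 hAGTR1 cells per well, plated 24 h at 37 °C. Loaded 1 h at 37 °C with Calcium 5 dye in HBSS buffer with 20 mM HEPES, 1% BSA, 10 μM probenecid, 1% DMSO final. Stimulated with compounds at various concentrations; fluorescence read on FLIPR Tetra. Duplicate, 2−3 runs.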

[10] = Clearance in CD-1 mouse plasma at 15 mg/kg, ip measured up to 24 hrs by LC-MS/MS analysis; type: ADME, organism-based
Method in brief: as §2

[11] = Half life in CD-1 mouse brain at 15 mg/kg, ip measured up to 24 hrs by LC-MS/MS analysis; type: ADME, organism-based
Method in brief: as §2

[12] = Half life in CD-1 mouse plasma at 15 mg/kg, ip measured up to 24 hrs by LC-MS/MS analysis; type: ADME, organism-based
Method in brief: as §2

[13] = Cmax in CD-1 mouse brain at 15 mg/kg, ip measured up to 24 hrs by LC-MS/MS analysis; type: ADME, organism-based; set-up: route intraperitoneal, dose 15 mg/kg, time <=24
Method in brief: as §2

[14] = AUC in CD-1 mouse plasma at 15 mg/kg, ip measured up to 24 hrs by LC-MS/MS analysis; type: ADME, organism-based; set-up: route intraperitoneal, dose 15 mg/kg, time <=24
Method in brief: as §2

[15] = target: T3, Apelin receptor (Mus musculus, UniProt Q9WV08); assay: Agonist activity at Galphaq16-fused mouse APJ receptor expressed in CHO cells assessed as stimulation of Ca2+ mobilization incubated for 1 hr by Calcium 5-dye based fluorescence based assay; type: cell-based
T3 sequence (Q9WV08 whole entry): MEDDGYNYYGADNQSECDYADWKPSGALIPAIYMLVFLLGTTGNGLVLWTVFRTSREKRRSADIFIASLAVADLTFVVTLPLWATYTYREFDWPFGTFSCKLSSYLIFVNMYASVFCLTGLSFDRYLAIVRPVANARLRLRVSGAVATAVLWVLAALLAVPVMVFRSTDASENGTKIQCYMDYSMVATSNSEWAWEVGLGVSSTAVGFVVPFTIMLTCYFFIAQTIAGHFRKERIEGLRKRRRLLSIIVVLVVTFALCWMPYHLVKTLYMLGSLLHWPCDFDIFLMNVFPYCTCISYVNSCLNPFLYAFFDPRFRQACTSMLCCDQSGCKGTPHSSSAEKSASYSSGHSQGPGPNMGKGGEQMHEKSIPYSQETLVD
Method in brief: as §3

[16] = Protein binding in human plasma at 10 uM measured after 4 hrs by LC-MS/MS analysis; type: ADME, cell-free; conditions: read-out: PPB (converted)
Method in brief: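 Human plasma spiked at 10 μM, dialyzed against phosphate/NaCl buffer by rapid equilibrium dialysis for 4 h at 37 °C with shaking at 100 rpm. Samples matrix-matched, protein precipitated with cold acetonitrile/formic acid, and analyzed by LC−MS/MS. Three independent samples.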

[17] = AUC in CD-1 mouse brain at 15 mg/kg, ip measured up to 24 hrs by LC-MS/MS analysis; type: ADME, organism-based; set-up: route intraperitoneal, dose 15 mg/kg, time <=24
Method in brief: as §2

SMILES	EC50 [1] [µM]	half-life at 1 µM [2] [min]	CLint scaled at 1 µM [3] [mL/min/kg]	EC50 [4] [µM]	other results
COc1cccc(OC)c1-c1cc(C(=O)N[C@@H](CCN2C(C)CCCC2C)CC(=O)NC2CCC2)nn1C1CCCC1.Cl (some centres undefined)	0.033	52	23.9	0.459	–
COc1cccc(OC)c1-c1cc(C(=O)N[C@@H](CCN2CCCCCC2)CC(=O)NC2CCC2)nn1C1CCCC1.Cl	0.008	38	32.4	0.159	–
COc1cccc(OC)c1-c1cc(C(=O)N[C@@H](CCN2CCCCC2)CC(=O)Nc2nnn[nH]2)nn1C1CCCC1	–	24.2	25.8	–	–
COc1cccc(OC)c1-c1cc(C(=O)N[C@@H](CCN2CCCCC2)CC(=O)N(C)C2CCC2)nn1C1CCCC1	0.105	37	33.3	0.326	–
COc1cccc(OC)c1-c1cc(C(=O)N[C@@H](CCN2CCCCC2)CC(=O)N(C)c2nccs2)nn1C1CCCC1	0.005	37	33.4	0.014	–
COCCN(C)C(=O)C[C@H](CCN1CCCCC1)NC(=O)c1cc(-c2c(OC)cccc2OC)n(C2CCCC2)n1	2.41	–	–	> 10	–
COc1cccc(OC)c1-c1cc(C(=O)N[C@@H](CCN2CCCCC2)CC(=O)NC2CC(F)(F)C2)nn1C1CCCC1	–	38	32.4	–	–
COc1cccc(OC)c1-c1cc(C(=O)N[C@@H](CCN2CCOCC2)CC(=O)NC2CCC2)nn1C1CCCC1.Cl	0.237	17	73.1	1.35	–
COc1cccc(OC)c1-c1cc(C(=O)N[C@@H](CCN2CCCCC2)CC(=O)Nc2nccs2)nn1C1CCCC1	0.001	27	46.7	–	–
COc1cccc(OC)c1-c1cc(C(=O)N[C@@H](CCN2CCCCC2)CC(=O)NC2CCC2)nn1C1CCCC1.Cl	–	62	20	–	inhibition (INH) [5]: Not Active; Cmax [6]: 1580 ng/mL; inhibition at 1 h, 10 µM [7]: < 50%; solubility kinetic at 2 h [8]: 192 µM; EC50 [9]: > 10 µM; CL/F [10]: 83 mL/min/kg; half-life [11]: 804 min; half-life [12]: 162 min; Cmax [13]: 103 ng/mL; AUC at 24 h [14]: 3000 ng·h/mL; EC50 [15]: 0.022 µM; fraction unbound at 4 h, 10 µM [16]: 0.09; AUC at 24 h [17]: 1080 ng·h/mL
COc1cccc(OC)c1-c1cc(C(=O)N[C@@H](CCN2CCCCC2)Cc2nnc[nH]2)nn1C1CCCC1	0.134	33	37.8	0.523	–
CC(C)NCC(O)COc1cccc2ccccc12 (centres undefined) [PROPRANOLOL]	–	–	–	–	fraction unbound at 4 h, 10 µM [16]: 0.39
